In the M2OR odorant receptor database:

Experiments:
OR10G8 (Homo sapiens) = biological target: T1, OR10G8 (Homo sapiens) (UniProt Q8NGN5); settings: stereoisomer not certain
T1 sequence (whole entry): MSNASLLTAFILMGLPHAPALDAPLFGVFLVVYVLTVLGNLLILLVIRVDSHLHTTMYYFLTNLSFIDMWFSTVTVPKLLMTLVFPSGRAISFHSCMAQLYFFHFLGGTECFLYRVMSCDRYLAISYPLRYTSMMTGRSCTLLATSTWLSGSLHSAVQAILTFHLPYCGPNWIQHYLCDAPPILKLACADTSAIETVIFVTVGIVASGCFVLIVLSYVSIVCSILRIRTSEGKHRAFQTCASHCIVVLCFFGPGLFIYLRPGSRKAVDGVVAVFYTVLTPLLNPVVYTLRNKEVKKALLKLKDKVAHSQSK
Method in brief: (§1)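 Each entry records the cell line, G-protein, co-transfected protein and tags used. Methods varied with the source, often transient luciferase assays in mammalian cell lines. A receptor–molecule pair is called responsive (active) if the original authors judged its signal statistically different from baseline and non-responsive (inactive) otherwise.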

OR10J5 (Homo sapiens) = biological target: T2, OR10J5 (Homo sapiens) (UniProt Q8NHC4); settings: stereoisomer not certain
T2 sequence (whole entry): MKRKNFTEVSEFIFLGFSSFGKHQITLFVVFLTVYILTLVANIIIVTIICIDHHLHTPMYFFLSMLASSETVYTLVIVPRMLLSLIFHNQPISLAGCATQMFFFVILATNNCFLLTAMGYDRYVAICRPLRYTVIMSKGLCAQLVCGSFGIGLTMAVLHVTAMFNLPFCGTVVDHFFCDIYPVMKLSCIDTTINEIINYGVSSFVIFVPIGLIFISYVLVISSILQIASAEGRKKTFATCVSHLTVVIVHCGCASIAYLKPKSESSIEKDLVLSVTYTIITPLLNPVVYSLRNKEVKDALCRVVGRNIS
Method in brief: as §1

Structure (SMILES) | odorant receptor agonist call (OR10G8 (Homo sapiens)) | odorant receptor agonist call (OR10J5 (Homo sapiens))
CCCCCCCCC(=O)O | inactive | inactive
CCCCCC(=O)CC |  | inactive
CCC(=O)O |  | inactive
